Calls of active or inactive are those of the source. No cut-off for these calls is given here. Bridge positions count the residues as written; N and C are the ends. Square brackets hold non-standard residues; d marks the D form. Peptide text beside a SMILES is read from it. I, II: the chains in the order shown. * marks the point of attachment. X1 = COc1cc2c(c(OC)c1OC)-c1ccc(OC)c(=O)cc1[C@@H](N(C(C)=O)C(=O)[C@H](CS)N*)CC2; X2 = O=C(CCS[C@@H]1O[C@H](CO)[C@H](O)[C@H](O)[C@H]1O)*; βGal = OC[C@H]1O[C@@H](*)[C@H](O)[C@@H](O)[C@H]1O; Dap = NC[C@H](N)C(=O)O; Mpa = O=C(O)CCS
Columns and labels:
[1] = test system: MEF; experiment: Cytotoxicity against MEF cells assessed as dead cells at 5 uM after 48 hrs by visual cell counting under the microscope; conditions: mouse
[2] = test system: Jurkat; experiment: Cytotoxicity against human Jurkat cells after 48 hrs; type: functional; conditions: read-out: LD50 (the source's name)
Summary of the method: (§1)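 Jurkat cells were grown in RPMI with 10% FCS, penicillin/streptomycin and L-glutamine at 37 °C and 5% CO2. They were seeded at 50,000 cells/mL and cultured overnight, then given compound from sterile water stock and held 48 h. Propidium iodide was added 2 min before FACS (excitation 488 nm). Dead cells were counted at 5 µM final. LD50 was derived from dose–response curves.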

[3] = test system: Jurkat; experiment: Cytotoxicity against human Jurkat cells assessed as dead cells at 5 uM after 48 hrs by propidium iodide-based FACS flow cytometry; type: functional
Summary of the method: as §1

[4] = test system: Jurkat; experiment: Cytotoxicity against human Jurkat cells at 5 uM after 48 hrs; type: functional, cell-based
Summary of the method: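 Jurkat cells (RPMI, 10% FCS, 37 °C, 5% CO2) seeded at 50,000 cells per mL, grown overnight, then dosed with colchicine–dendrimer conjugate at 5 μM final from sterile water stock. After 48 h, propidium iodide added 2 min before FACS (excitation 488 nm); dead vs healthy cells counted, reported as % dead cells.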

SMILES	Activity [1] [%]	CC50 [2] [nM]	Activity [3]	Activity [4]
COc1cc2c(c(OC)c1OC)-c1ccc(OC)c(=O)cc1[C@@H](N(C(C)=O)C(=O)[C@H](CS)NC(=O)[C@H](CC(=O)O)NC(=O)[C@H](CC(C)C)NC(=O)[C@H](Cc1ccc(O)cc1)NC(=O)[C@@H](NC(=O)[C@H](CNC(=O)[C@H](C)NC(=O)[C@H](CO)NC(=O)[C@H](CC(=O)O)NC(=O)[C@H](Cc1ccccc1)NC(=O)CCS[C@@H]1O[C@H](CO)[C@H](O)[C@H](O)[C@H]1O)NC(=O)[C@H](C)NC(=O)[C@H](CO)NC(=O)[C@H](CC(=O)O)NC(=O)[C@H](Cc1ccccc1)NC(=O)CCS[C@@H]1O[C@H](CO)[C@H](O)[C@H](O)[C@H]1O)[C@@H](C)O)CC2 (I: [Mpa](βGal)FDSA[Dap]TYLD-X1 / II: [Mpa](βGal)FDSA; amide I:6-II:C) [listing 1 of 2 here]	68			
COc1cc2c(c(OC)c1OC)-c1ccc(OC)c(=O)cc1[C@@H](N(C(C)=O)C(=O)[C@H](CS)NC(=O)[C@H](CC(=O)O)NC(=O)[C@H](CC(C)C)NC(=O)[C@H](Cc1ccc(O)cc1)NC(=O)[C@@H](NC(=O)[C@H](CNC(=O)[C@H](C)NC(=O)[C@H](CO)NC(=O)[C@H](CC(=O)O)NC(=O)[C@H](Cc1ccccc1)NC(=O)CCS[C@@H]1O[C@H](CO)[C@H](O)[C@H](O)[C@H]1O)NC(=O)[C@H](C)NC(=O)[C@H](CO)NC(=O)[C@H](CC(=O)O)NC(=O)[C@H](Cc1ccccc1)NC(=O)CCS[C@@H]1O[C@H](CO)[C@H](O)[C@H](O)[C@H]1O)[C@@H](C)O)CC2 (I: [Mpa](βGal)FDSA[Dap]TYLD-X1 / II: [Mpa](βGal)FDSA; amide I:6-II:C) [listing 2 of 2 here]		1530	<=91%	
COc1cc2c(c(OC)c1OC)-c1ccc(OC)c(=O)cc1[C@@H](N(C(C)=O)C(=O)[C@H](CS)NC(=O)[C@H](CC(=O)O)NC(=O)[C@H](CC(C)C)NC(=O)[C@H](Cc1ccc(O)cc1)NC(=O)[C@@H](NC(=O)[C@H](CNC(=O)[C@H](C)NC(=O)[C@H](CO)NC(=O)[C@H](CC(N)=O)NC(=O)[C@H](Cc1ccccc1)NC(=O)CCS[C@@H]1O[C@H](CO)[C@H](O)[C@H](O)[C@H]1O)NC(=O)[C@H](C)NC(=O)[C@H](CO)NC(=O)[C@H](CC(N)=O)NC(=O)[C@H](Cc1ccccc1)NC(=O)CCS[C@@H]1O[C@H](CO)[C@H](O)[C@H](O)[C@H]1O)[C@@H](C)O)CC2 (I: [Mpa](βGal)FNSA[Dap]TYLD-X1 / II: [Mpa](βGal)FNSA; amide I:6-II:C) [listing 1 of 2 here]	6			
COc1cc2c(c(OC)c1OC)-c1ccc(OC)c(=O)cc1[C@@H](N(C(C)=O)C(=O)[C@H](CS)NC(=O)[C@H](CC(=O)O)NC(=O)[C@H](CC(C)C)NC(=O)[C@H](Cc1ccc(O)cc1)NC(=O)[C@@H](NC(=O)[C@H](CNC(=O)[C@H](C)NC(=O)[C@H](CO)NC(=O)[C@H](CC(N)=O)NC(=O)[C@H](Cc1ccccc1)NC(=O)CCS[C@@H]1O[C@H](CO)[C@H](O)[C@H](O)[C@H]1O)NC(=O)[C@H](C)NC(=O)[C@H](CO)NC(=O)[C@H](CC(N)=O)NC(=O)[C@H](Cc1ccccc1)NC(=O)CCS[C@@H]1O[C@H](CO)[C@H](O)[C@H](O)[C@H]1O)[C@@H](C)O)CC2 (I: [Mpa](βGal)FNSA[Dap]TYLD-X1 / II: [Mpa](βGal)FNSA; amide I:6-II:C) [listing 2 of 2 here]		5520	19%	
COc1cc2c(c(OC)c1OC)-c1ccc(OC)c(=O)cc1[C@@H](N(C(C)=O)C(=O)[C@H](CS)NC(=O)[C@H](CCCCNC(=O)CCS[C@@H]1O[C@H](CO)[C@H](O)[C@H](O)[C@H]1O)NC(=O)[C@H](Cc1ccccc1)NC(=O)[C@H](CCCNC(=N)N)NC(=O)[C@H](CC(N)=O)NC(=O)[C@H](CNC(=O)[C@@H](NC(=O)[C@H](CCC(=O)O)NC(=O)[C@H](CC(=O)O)NC(=O)CNC(=O)CCS[C@@H]1O[C@H](CO)[C@H](O)[C@H](O)[C@H]1O)[C@@H](C)O)NC(=O)[C@@H](NC(=O)[C@H](CCC(=O)O)NC(=O)[C@H](CC(=O)O)NC(=O)CNC(=O)CCS[C@@H]1O[C@H](CO)[C@H](O)[C@H](O)[C@H]1O)[C@@H](C)O)CC2 (I: [Mpa](βGal)GDET[Dap]NRFK(X2)-X1 / II: [Mpa](βGal)GDET; amide I:6-II:C)				inactive
COc1cc2c(c(OC)c1OC)-c1ccc(OC)c(=O)cc1[C@@H](N(C(C)=O)C(=O)[C@H](CS)NC(=O)[C@H](CCCCNC(=O)CCS[C@@H]1O[C@H](CO)[C@H](O)[C@H](O)[C@H]1O)NC(=O)[C@H](Cc1ccccc1)NC(=O)[C@H](CCCNC(=N)N)NC(=O)[C@H](CC(N)=O)NC(=O)[C@H](CNC(=O)[C@@H](NC(=O)[C@H](CCC(=O)O)NC(=O)[C@H](CC(N)=O)NC(=O)CNC(=O)CCS[C@@H]1O[C@H](CO)[C@H](O)[C@H](O)[C@H]1O)[C@@H](C)O)NC(=O)[C@@H](NC(=O)[C@H](CCC(=O)O)NC(=O)[C@H](CC(N)=O)NC(=O)CNC(=O)CCS[C@@H]1O[C@H](CO)[C@H](O)[C@H](O)[C@H]1O)[C@@H](C)O)CC2 (I: [Mpa](βGal)GNET[Dap]NRFK(X2)-X1 / II: [Mpa](βGal)GNET; amide I:6-II:C)				inactive
COc1cc2c(c(OC)c1OC)-c1ccc(OC)c(=O)cc1[C@@H](N(C(C)=O)C(=O)[C@H](CS)NC(=O)[C@H](CC(=O)O)NC(=O)[C@H](Cc1cnc[nH]1)NC(=O)[C@H](CCCNC(=N)N)NC(=O)[C@@H](NC(=O)[C@H](CNC(=O)[C@H](C)NC(=O)[C@H](Cc1cnc[nH]1)NC(=O)[C@H](CCCNC(=N)N)NC(=O)CNC(=O)CCS[C@@H]1O[C@H](CO)[C@H](O)[C@H](O)[C@H]1O)NC(=O)[C@H](C)NC(=O)[C@H](Cc1cnc[nH]1)NC(=O)[C@H](CCCNC(=N)N)NC(=O)CNC(=O)CCS[C@@H]1O[C@H](CO)[C@H](O)[C@H](O)[C@H]1O)[C@@H](C)O)CC2 (I: [Mpa](βGal)GRHA[Dap]TRHD-X1 / II: [Mpa](βGal)GRHA; amide I:6-II:C) [listing 1 of 2 here]	51			
COc1cc2c(c(OC)c1OC)-c1ccc(OC)c(=O)cc1[C@@H](N(C(C)=O)C(=O)[C@H](CS)NC(=O)[C@H](CC(=O)O)NC(=O)[C@H](Cc1cnc[nH]1)NC(=O)[C@H](CCCNC(=N)N)NC(=O)[C@@H](NC(=O)[C@H](CNC(=O)[C@H](C)NC(=O)[C@H](Cc1cnc[nH]1)NC(=O)[C@H](CCCNC(=N)N)NC(=O)CNC(=O)CCS[C@@H]1O[C@H](CO)[C@H](O)[C@H](O)[C@H]1O)NC(=O)[C@H](C)NC(=O)[C@H](Cc1cnc[nH]1)NC(=O)[C@H](CCCNC(=N)N)NC(=O)CNC(=O)CCS[C@@H]1O[C@H](CO)[C@H](O)[C@H](O)[C@H]1O)[C@@H](C)O)CC2 (I: [Mpa](βGal)GRHA[Dap]TRHD-X1 / II: [Mpa](βGal)GRHA; amide I:6-II:C) [listing 2 of 2 here]		1500	91%	
CC[C@H](C)[C@H](NC(=O)[C@@H]1CCCN1C(=O)[C@H](CNC(=O)[C@@H]1CCCN1C(=O)CNC(=O)[C@H](CC(=O)O)NC(=O)[C@H](CCCCNC(=O)CCS[C@@H]1O[C@H](CO)[C@H](O)[C@H](O)[C@H]1O)NC(=O)CCS[C@@H]1O[C@H](CO)[C@H](O)[C@H](O)[C@H]1O)NC(=O)[C@@H]1CCCN1C(=O)CNC(=O)[C@H](CC(=O)O)NC(=O)[C@H](CCCCNC(=O)CCS[C@@H]1O[C@H](CO)[C@H](O)[C@H](O)[C@H]1O)NC(=O)CCS[C@@H]1O[C@H](CO)[C@H](O)[C@H](O)[C@H]1O)C(=O)N[C@@H](CCC(=O)O)C(=O)N[C@H](C(=O)N[C@@H](CS)C(=O)N(C(C)=O)[C@H]1CCc2cc(OC)c(OC)c(OC)c2-c2ccc(OC)c(=O)cc21)C(C)C (I: [Mpa](βGal)K(X2)DGP[Dap]PIEV-X1 / II: [Mpa](βGal)K(X2)DGP; amide I:6-II:C)				inactive
CC[C@H](C)[C@H](NC(=O)[C@@H]1CCCN1C(=O)[C@H](CNC(=O)[C@@H]1CCCN1C(=O)CNC(=O)[C@H](CC(N)=O)NC(=O)[C@H](CCCCNC(=O)CCS[C@@H]1O[C@H](CO)[C@H](O)[C@H](O)[C@H]1O)NC(=O)CCS[C@@H]1O[C@H](CO)[C@H](O)[C@H](O)[C@H]1O)NC(=O)[C@@H]1CCCN1C(=O)CNC(=O)[C@H](CC(N)=O)NC(=O)[C@H](CCCCNC(=O)CCS[C@@H]1O[C@H](CO)[C@H](O)[C@H](O)[C@H]1O)NC(=O)CCS[C@@H]1O[C@H](CO)[C@H](O)[C@H](O)[C@H]1O)C(=O)N[C@@H](CCC(=O)O)C(=O)N[C@H](C(=O)N[C@@H](CS)C(=O)N(C(C)=O)[C@H]1CCc2cc(OC)c(OC)c(OC)c2-c2ccc(OC)c(=O)cc21)C(C)C (I: [Mpa](βGal)K(X2)NGP[Dap]PIEV-X1 / II: [Mpa](βGal)K(X2)NGP; amide I:6-II:C)				inactive
COc1cc2c(c(OC)c1OC)-c1ccc(OC)c(=O)cc1[C@@H](NC(C)=O)CC2 [COLCHICINE]	57	20	85%	

— ChEMBL document CHEMBL1240485, “Glycopeptide dendrimer colchicine conjugates targeting cancer cells” (Bioorg Med Chem, 2010)
